Screening results deposited in PubChem by several laboratories.
TPT1 inhibitor: Candida albicans TPT1 enzyme inhibitors, primary screen, biochemical, fluorescence polarization. tRNA 2'-phosphotransferase TPT1 (Candida albicans SC5314). recombinant caTPT1, FP RNA substrate dephosphorylation. inhibition, % at 5 µM. hit rate 0.81% among 300,000;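 active means inhibition above the mean of all tested compounds plus 3 SD, set per screening campaign, cut at about 24% in these data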
NadD block: inhibitors of S. aureus NadD, primary screen, biochemical, colorimetric, uHTS. Nicotinate-nucleotide adenylyltransferase NadD (Staphylococcus aureus N315). purified NadD enzyme, colorimetric absorbance read-out. inhibition, % at 20 µM. hit rate 0.78% among 360,000. AID 602399, 2012; in the data active means inhibition above about 26%
Rpn11 inh: Rpn11 (PSMD14) deubiquitinase inhibitors, primary screen, biochemical, fluorescence polarization, uHTS; human 26S proteasome, Ub4-pepOG fluorescence polarization; 20S core pre-blocked with epoxomicin; inhibition, % at 20 µM; hit rate 0.59% among 360,000;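 active means inhibition at 20 µM, scaled to each plate's controls, above about 33%, limit read from the data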
HNF4A DNA FP: change in binding of human HNF4A to DNA, primary screen, biochemical, fluorescence polarization, FITC-DNA | Hepatocyte nuclear factor 4-alpha (Homo sapiens), P41235 | 1 h | activity change, % at 10 µM | hit rate 0.3% among 360,000; in the data active means activity change above about 30%, passing the limit was not always enough
CSN inh: inhibitors of CSN-mediated cullin deneddylation, primary screen, biochemical, fluorescence polarization, uHTS. inhibition, % at 12.5 µM. COP9 signalosome complex subunit 5 (Homo sapiens), Q92905. Purified CSN, SCF-Nedd8-OG deneddylation. hit rate 0.38% among 360,000;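 active means pattern-corrected inhibition above about 35%, with an unprinted fluorescence ratio check between 0.5 and 1.5, limit read from the data, passing the limit was not always enough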
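Test system: purified human Csn5 enzyme expressed in HEK293T cells. Amount: 0.24 nM enzyme. Reagent: SCFSkp2-Nedd8OG substrate at 10 nM final. Schedule: 90 min incubation of compound, enzyme and substrate at room temperature. Detection: fluorescence polarization. Read-out: % inhibition of substrate cleavage by Csn5.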
PP1 inh: PP1-alpha phosphatase inhibitors, primary screen, counter-screen for PP5 inhibitor project, biochemical, fluorescence, OMFP substrate, single point; hit rate 0.9% among 320,000; purified PP1alpha; inhibition, % at 6.7 µM;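 active means inhibition above the mean inhibition of all tested compounds plus 3 SD, computed separately for each screening campaign, cut at about 15% in these data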
Target sequence (P62136 whole entry, looked up): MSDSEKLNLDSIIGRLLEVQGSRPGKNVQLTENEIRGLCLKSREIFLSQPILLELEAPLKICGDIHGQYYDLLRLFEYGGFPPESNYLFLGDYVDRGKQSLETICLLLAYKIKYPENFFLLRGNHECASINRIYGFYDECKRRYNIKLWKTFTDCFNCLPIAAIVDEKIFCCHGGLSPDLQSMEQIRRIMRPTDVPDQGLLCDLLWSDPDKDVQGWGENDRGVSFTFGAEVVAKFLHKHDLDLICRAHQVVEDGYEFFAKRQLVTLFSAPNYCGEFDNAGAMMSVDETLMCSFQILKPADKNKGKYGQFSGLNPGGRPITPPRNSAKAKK
caTPT1 confirm: Candida albicans TPT1 inhibitors, confirmation, biochemical, fluorescence polarization, triplicate; inhibition, % at 5 µM; hit rate 74% among 2,400; shares compounds with TPT1 inhibitor; recombinant caTPT1, RNase T1 coupled;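 active means inhibition above the primary screen limit, the mean inhibition of all tested compounds plus 3 SD, cut at about 25% in these data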
RNase T1 counter: RNase T1 inhibitors, counter-screen for TPT1 inhibitor project, biochemical, fluorescence polarization. shares compounds with TPT1 inhibitor. RNase T1 cleavage, 1536-well. inhibition, % at 5 µM. hit rate 83% among 2,400. AID 2153, 2009;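 active means inhibition above the solvent-only control well mean plus 3 SD, limit set per screening run, cut at about 23% in these data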;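 further: inhibitors block cleavage so intact labeled substrate keeps polarization high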
Target sequence (P00651 whole entry, looked up): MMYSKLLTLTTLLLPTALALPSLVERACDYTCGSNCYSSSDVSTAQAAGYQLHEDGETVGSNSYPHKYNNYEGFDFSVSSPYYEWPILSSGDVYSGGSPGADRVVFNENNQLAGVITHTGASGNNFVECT
PP1 confirm: PP1 phosphatase inhibitors, confirmation, biochemical, fluorescence, OMFP substrate, triplicate; purified PP1alpha; shares compounds with PP1 inh; inhibition, % at 6.7 µM; hit rate 52% among 1,900; AID 2358, 2010;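 active means mean PP1 inhibition above a set limit taken from the earlier primary screen, cut at about 15% in these data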
PP5 inh counter: PP5 phosphatase inhibition by PP1 hits, confirmation, counter-screen for PP1 inhibitor project, biochemical, fluorescence, triplicate; shares compounds with PP1 inh; purified PP5c, OMFP fluorescence; inhibition, % at 6.7 µM; hit rate 4% among 1,900; AID 2360, 2010;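 active means mean PP5 inhibition over triplicate wells above about 9.5% taken from the earlier PP1 screen, limit read from the data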
Large screens that a line does not name were inactive (follow-up assays come after a bar, where shown). Shown are actives, neighbours in structure and some others; about 2.7% of the full set was active somewhere.

CCN(CC)c1ccc(/C=C/C(=O)c2ccc(Br)cc2)cc1	TPT1 inhibitor 97 (not shown: Rpn11 inh) | caTPT1 confirm 94 | RNase T1 counter 96
COc1ccc(CN2C(=O)Cc3c2nc(N)c2c(N)nc(N4CCCCC4)c(C#N)c32)cc1	TPT1 inhibitor 30.6, PP1 inh 26.4 (no result: NadD block, Rpn11 inh, HNF4A DNA FP, CSN inh) | caTPT1 confirm 58.3 | RNase T1 counter 68.1 | PP1 confirm 34.1 | PP5 inh counter 51.9
CC1OC(COCc2ccccc2)Cc2[nH][nH]c(=O)c21 (centres undefined)	none (no result: TPT1 inhibitor, Rpn11 inh, PP1 inh)
CCn1c(SCC(=O)Nc2ccccc2)nc2c(c1=O)SCC2	none (no result: TPT1 inhibitor, PP1 inh)
Cc1ccc(/C(O)=C2\C(=O)C(=O)N(c3cc(C)on3)C2c2cccc(Br)c2)cc1 (centres undefined)	none
COc1ccc(C(=O)N/N=c2\oc3ccccc3cc2C(=O)NCc2ccccc2)cc1	TPT1 inhibitor 33 | caTPT1 confirm inactive | RNase T1 counter inactive
Nc1c(C(=O)NC2CC2)sc2nc3c(c(-c4ccco4)c12)CC/C3=C/c1ccco1	TPT1 inhibitor 36.2, NadD block 93.3, PP1 inh 54.0 | caTPT1 confirm inactive | RNase T1 counter inactive | PP1 confirm 21.0 | PP5 inh counter inactive
CC(C)N1CCc2c(sc(NC(=O)c3ccc(S(=O)(=O)N4CCOCC4)cc3)c2C#N)C1	TPT1 inhibitor 127 (not shown: Rpn11 inh) | caTPT1 confirm 156 | RNase T1 counter 147
COc1ccc(-c2[nH]nc3nc(N4CCN(C(=O)c5ccoc5)CC4)cc(C(F)(F)F)c23)cc1	none (no result: TPT1 inhibitor, PP1 inh)
O=C(N/N=C/c1c(O)n(-c2ccccc2Cl)c(=O)c2ccccc12)C1COc2ccccc2O1 (centres undefined)	TPT1 inhibitor 26.2, PP1 inh 19.1 | caTPT1 confirm 64.9 | RNase T1 counter 78.6 | PP1 confirm 22.7 | PP5 inh counter inactive
CCOc1ccc(S(=O)(=O)Nc2ccc(C(=O)NCc3ccncc3)cc2)cc1	none (no result: TPT1 inhibitor)
Cc1ccc(NS(=O)(=O)c2cc([N+](=O)[O-])ccc2NNC(=S)Nc2cccc(Cl)c2)c(C)c1	TPT1 inhibitor 36.0, NadD block 45.7, Rpn11 inh 75.6, PP1 inh 26.1 | caTPT1 confirm 36.6 | RNase T1 counter 45.7 | PP1 confirm 29.2 | PP5 inh counter inactive
COc1ccc(NC(=O)c2cc(Br)ccc2Cl)c([N+](=O)[O-])c1	none
COc1cccc(NC(=O)CN(C)C(=O)c2cc(-c3ccco3)nc3ccccc23)c1	none
OC[C@H]1O[C@@](CO)(O[C@H]2O[C@H](CO)[C@@H](O)[C@H](O)[C@H]2O)[C@@H](O[C@H]2O[C@H](CO)[C@@H](O)[C@H](O)[C@H]2O)[C@@H]1O	none (no result: TPT1 inhibitor, PP1 inh)
C=CCN1C(=O)[C@@H]2Cc3c([nH]c4ccccc34)C(c3cc(OC)c(OC)c(OC)c3)N2C1=S (some centres undefined)	TPT1 inhibitor 56.8 (not shown: Rpn11 inh) | caTPT1 confirm 47.4 | RNase T1 counter 56.9
O=C1/C(=C/C=C/c2ccco2)SC(=S)N1NS(=O)(=O)c1ccccc1	TPT1 inhibitor 85.2, PP1 inh 21.2 (not shown: Rpn11 inh) | caTPT1 confirm 66.6 | RNase T1 counter 34.1 | PP1 confirm inactive | PP5 inh counter inactive
CCc1nc2c(OCCn3cccc3)cccn2c1N(C=O)Cc1ccccc1	none (no result: TPT1 inhibitor, PP1 inh)
COc1ccc(C2=NNC(=O)CC2)cc1	none
COc1ccccc1CNC(=O)C1CCCN1S(=O)(=O)c1ccc2c(c1)C(C)(C)C(=O)N2C (centres undefined)	none (no result: TPT1 inhibitor, PP1 inh)
CC1(C)CCN2CCC(C)(C)c3c(O)ccc1c32	TPT1 inhibitor 47.9, PP1 inh 18.5 | caTPT1 confirm 36.5 | RNase T1 counter 49.8 | PP1 confirm inactive | PP5 inh counter inactive
Cc1cc(C)n(Cc2ccc(C(=O)N/N=C/c3ccc(-c4ccc([N+](=O)[O-])cc4)o3)o2)n1	TPT1 inhibitor 76.0, PP1 inh 32.7 (not shown: Rpn11 inh) | caTPT1 confirm 64.8 | RNase T1 counter 24.8 | PP1 confirm 27.8 | PP5 inh counter inactive
COc1ccc(C)cc1S(=O)(=O)N1CCC(C(=O)NC2CCCC2)CC1	none
COc1cccc(-c2cc3nc(-c4ccccc4)cc(=O)n3[nH]2)c1	PP1 inh 21 | PP1 confirm 23 | PP5 inh counter inactive
CN(C)c1ccc(/C=C(\C#N)c2ccccn2)cc1	TPT1 inhibitor 86 (not shown: Rpn11 inh) | caTPT1 confirm 83 | RNase T1 counter 92
Cc1nnc(Cc2ccco2)c2n[nH]c(C)c12	none (no result: TPT1 inhibitor, PP1 inh)
O=c1nc2s/c(=C\c3ccco3)c(=O)n2nc1Cc1ccc(F)cc1	none
CN(C)CCN1C(=O)C(O)=C(C(=O)c2cc3ccccc3o2)C1c1ccc(N(C)C)cc1 (centres undefined)	TPT1 inhibitor 32 | caTPT1 confirm inactive | RNase T1 counter 35
COC(=O)c1ccc(N)c(N=CC2=C(O)CC(C)(C)CC2=O)c1	TPT1 inhibitor 30.8 (not shown: Rpn11 inh) | caTPT1 confirm inactive | RNase T1 counter inactive
COc1ccccc1Nc1nn2c(=O)c3ccc(C(=O)N4CCCCC4)cc3nc2s1	none
O=C(CN1C(=O)NC2(CCOc3ccccc32)C1=O)N1CCCCC1 (centres undefined)	none (no result: TPT1 inhibitor, PP1 inh)
CCn1c2ccccc2c2cc(NC(=O)c3ccc(=O)oc3)ccc21	TPT1 inhibitor 63.3 | caTPT1 confirm 34.5 | RNase T1 counter 37.4
CCN(CC)c1ccc(/C=C/c2cccc[n+]2C)c(OC)c1	TPT1 inhibitor 58 (not shown: Rpn11 inh) | caTPT1 confirm 62 | RNase T1 counter 68
